KDM4C inh – inhibitors of GASC-1 (KDM4C) histone demethylase, primary screen, biochemical, single concentration HTS. AID 720574, 2013. Lysine-specific demethylase 4C (Homo sapiens), Q9H3R0. actives 0.15% (n = 96,000). inhibition, % at 12.5 µM. GST-KDM4C 2-372, H3K9me3 peptide, LANCE TR-FRET;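 active means mean replicate inhibition above about 25%, with at least 55% of replicates also reaching it, limit read from the data, passing the limit was not always enough; inconclusive means only one of those two conditions met; inactive means neither condition met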
Target sequence (Q9H3R0 2-372 limits assumed): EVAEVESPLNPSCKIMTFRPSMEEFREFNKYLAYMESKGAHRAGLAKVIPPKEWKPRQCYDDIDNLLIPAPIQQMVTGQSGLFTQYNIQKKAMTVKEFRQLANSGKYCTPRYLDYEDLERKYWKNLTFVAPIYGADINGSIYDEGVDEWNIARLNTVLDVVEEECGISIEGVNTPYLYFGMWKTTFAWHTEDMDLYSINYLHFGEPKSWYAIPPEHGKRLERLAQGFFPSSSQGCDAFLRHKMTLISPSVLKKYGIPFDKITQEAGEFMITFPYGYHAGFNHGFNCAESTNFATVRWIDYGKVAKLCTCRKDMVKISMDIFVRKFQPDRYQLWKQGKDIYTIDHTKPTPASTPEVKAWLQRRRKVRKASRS
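Material: N-terminal GST-fused human GASC-1 (KDM4C) fragment, residues 2-372. Input: 10 nM enzyme. Incubation: enzyme reaction 30 min, then detection 60 min, both room temperature. Doses: one test concentration per compound. Read-out basis: inhibition from TR-FRET ratio decrease. Detection: LANCE TR-FRET, excitation 340 nm, emissions 618 and 671 nm.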
IDH1 mut inh – inhibitors of IDH1 R132H reductase, primary screen, biochemical, plate reader, single point; Isocitrate dehydrogenase [NADP] cytoplasmic (Homo sapiens), O75874; diaphorase/resazurin fluorescence, 60 min; inhibition, % at 10 µM; actives 0.18% (n = 70,000); AID 624101, 2012; in the data active means inhibition above about 34%; inconclusive means no clear call, values can overlap the other calls; inactive means below about 11%
Target sequence (O75874 whole entry R132H): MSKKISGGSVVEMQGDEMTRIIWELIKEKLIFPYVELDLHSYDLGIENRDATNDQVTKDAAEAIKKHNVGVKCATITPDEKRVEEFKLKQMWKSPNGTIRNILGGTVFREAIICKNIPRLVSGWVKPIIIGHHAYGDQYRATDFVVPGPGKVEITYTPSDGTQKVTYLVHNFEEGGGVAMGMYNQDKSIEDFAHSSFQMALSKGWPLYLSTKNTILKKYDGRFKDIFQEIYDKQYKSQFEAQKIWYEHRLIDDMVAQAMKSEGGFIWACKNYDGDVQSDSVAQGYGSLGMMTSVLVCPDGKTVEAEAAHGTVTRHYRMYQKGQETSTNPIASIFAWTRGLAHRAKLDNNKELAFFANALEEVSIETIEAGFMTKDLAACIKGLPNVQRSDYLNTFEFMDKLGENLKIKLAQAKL
Pf Dd2 growth – P. falciparum Dd2 growth inhibitors, primary screen, SYBR Green fluorescence, single dose replicates; 72 h; hits give low values; activity change, % at 10 µM; actives 2.3% (n = 94,000); AID 1159554, 2015; in the data active means activity change below about -80%; inconclusive means no clear call, values can overlap the other calls
T cruzi growth-1 – T. cruzi intracellular proliferation inhibitors, primary screen, cell-based, beta-gal Tulahuen parasites, NIH3T3 host, luminescence; T. cruzi beta-gal in NIH3T3, GalScreen luminescence, 90 h; inhibition, % at 8.34 µM; actives 5.9% (n = 77,000); AID 624255, 2012;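 active means mean inhibition above about 93%, with at least 55% of replicates each passing it, limit read from the data, passing the limit was not always enough; inconclusive means only one of those two conditions holds; inactive means neither condition holds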
T cruzi growth-2 – T. cruzi intracellular proliferation inhibitors, confirmation, cell-based, NIH3T3 host, beta-gal parasite, luminescence, cherry-pick | shares compounds with T cruzi growth-1 | T. cruzi beta-gal in NIH3T3, GalScreen luminescence, 90 h | inhibition, % at 8.35 µM | actives 72% (n = 5,600) | AID 651739, 2012;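 active means mean replicate inhibition above about 95% and at least 55% of replicates individually reaching it, limit read from the data; inconclusive means only one of the two criteria is met; inactive means neither criterion is met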
T cruzi growth-3 – inhibitors of intracellular T. cruzi replication, confirmation, NIH3T3 host cells, beta-gal parasites, cherry-pick, set 2 | shares compounds with T cruzi growth-1 | actives 21% (n = 5,600) | inhibition, % at 2.09 µM | T. cruzi beta-gal in NIH3T3, GalScreen luminescence, 90 h;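 active means mean inhibition above about 95%, with at least 55% of replicates also reaching it, limit read from the data; inconclusive means meets just one of the two conditions; inactive means meets neither condition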
NIH3T3 tox – cytotoxicity in mouse NIH/3T3 fibroblasts, confirmation, cytotoxicity control for T. cruzi proliferation inhibitor project, cell-based, cherry-pick, single point | shares compounds with T cruzi growth-1 | NIH/3T3 viability, CellTiter-Glo ATP luminescence, 90 h | cytotoxicity (signal decrease), % at 8.35 µM | actives 14% (n = 5,600) | AID 651742, 2012;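 active means mean signal decrease across replicates above about 35% based on untreated-well scatter, with enough replicates individually passing, limit read from the data; inconclusive means no rule stated though some were filed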
NIH3T3 tox 2 – NIH/3T3 fibroblast cytotoxicity, confirmation, cytotoxicity control, cell-based, cherry-pick, single point, set 2 | shares compounds with T cruzi growth-1 | inhibition, % at 24.9 µM | actives 56% (n = 5,600) | NIH/3T3 viability, CellTiter-Glo ATP luminescence, 90 h;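 active means mean loss of cell viability signal at or above a set limit, and enough replicates individually reaching it; inconclusive means meets only the mean limit or only the replicate share; inactive means meets neither condition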
Each line names hits and unclear results; the compound was inactive in the other large screens (follow-up assays come after a bar, where shown). In the library only some 5.9% were active in any assay of this set; here they are far more common.

O=C(CSc1nnc(-c2ccc(Br)cc2)o1)Nc1cc(C(F)(F)F)ccc1Cl	none (no result: KDM4C inh, Pf Dd2 growth, T cruzi growth-1)
CN(C)C(=O)[C@@H]1[C@@H](CO)[C@@H]2Cn3c(ccc(-c4cccc(F)c4)c3=O)[C@H]1N2CCc1ccccc1	none (no result: IDH1 mut inh)
COCC#Cc1ccc([C@H]2[C@@H](CO)N3CCCCN(S(=O)(=O)c4ccccc4F)C[C@@H]23)cc1	T cruzi growth-1 107 (no result: IDH1 mut inh) | T cruzi growth-2 106 | T cruzi growth-3 inactive | NIH3T3 tox inactive | NIH3T3 tox 2 inactive
N#Cc1cccc(-c2ccc3c(c2)[C@@H]2[C@@H](CCN2S(=O)(=O)c2ccccc2)[C@H](CO)N3)c1	none (no result: IDH1 mut inh)
CCCC#Cc1ccc2c(c1)O[C@H](CN(C)C(=O)C1CCC1)[C@@H](C)CN([C@H](C)CO)S2(=O)=O	T cruzi growth-1 inconclusive | T cruzi growth-2 inconclusive | T cruzi growth-3 inactive | NIH3T3 tox inactive | NIH3T3 tox 2 inactive
O=C(NCCCN1CCCC1=O)c1cc(-c2ccncc2)nc2ccc(Br)cc12	none (no result: KDM4C inh, Pf Dd2 growth, T cruzi growth-1)
C/C=C/c1ccc2c(c1)O[C@H](CN(C)C(=O)Nc1ccc(C(F)(F)F)cc1)[C@@H](C)CN([C@@H](C)CO)S2(=O)=O	T cruzi growth-1 101 | T cruzi growth-2 inactive | T cruzi growth-3 inactive | NIH3T3 tox 73 | NIH3T3 tox 2 98
C[C@@H]1CCCCO[C@H](CN(C)Cc2ccc3c(c2)OCO3)[C@@H](C)CN([C@@H](C)CO)C(=O)c2cc(NC(=O)Nc3ccc(C(F)(F)F)cc3)ccc2O1	T cruzi growth-1 inconclusive (no result: KDM4C inh, IDH1 mut inh) | T cruzi growth-2 97 | T cruzi growth-3 116 | NIH3T3 tox 117 | NIH3T3 tox 2 104
CCN(C[C@@H]1N[C@@H](CO)[C@H]1c1ccc(-c2ccc(F)cc2)cc1)C(=O)CN(C)C	Pf Dd2 growth -80.5, T cruzi growth-1 109.3 (no result: IDH1 mut inh) | T cruzi growth-2 99.6 | T cruzi growth-3 inactive | NIH3T3 tox inconclusive | NIH3T3 tox 2 104.1
COc1cccc(NC(=O)N2[C@H](CO)[C@H](c3ccccc3)[C@@H]2CNC(C)C)c1	T cruzi growth-1 115 (no result: IDH1 mut inh) | T cruzi growth-2 inactive | T cruzi growth-3 inactive | NIH3T3 tox inactive | NIH3T3 tox 2 inactive
Cc1cccc(NC(=O)CSc2nc(N)c(C#N)c(-c3ccc(F)cc3)c2C#N)c1	none (no result: KDM4C inh, Pf Dd2 growth, T cruzi growth-1)
O=C(O)CCCCCCC(=O)N/N=C/c1cc(O)ccc1Br	none (no result: KDM4C inh, Pf Dd2 growth, T cruzi growth-1)
N#C[C@@H]1[C@H](c2ccc(C#Cc3ccc(F)cc3)cc2)[C@@H](CO)N1C(=O)C1CCCC1	none (no result: IDH1 mut inh)
COc1ccc(S(=O)(=O)N(C)C[C@H]2OCCCC[C@@H](C)Oc3ccc(NS(=O)(=O)c4ccc(F)cc4)cc3C(=O)N([C@H](C)CO)C[C@H]2C)cc1	T cruzi growth-1 113.8 | T cruzi growth-2 105.9 | T cruzi growth-3 inactive | NIH3T3 tox inactive | NIH3T3 tox 2 inactive
CC(C)Oc1ccccc1NC(=O)CSc1nnc(-c2ccccc2Cl)o1	none (no result: KDM4C inh, Pf Dd2 growth, T cruzi growth-1)
CN(C)CCCNc1ncnc2c1sc1nc(N3CCOCC3)c3c(c12)CCC3	none (no result: KDM4C inh, Pf Dd2 growth, T cruzi growth-1)
Cc1ccc(-c2nnc3c4ccccc4c(C)nn23)cc1S(=O)(=O)N(C)CCO	none (no result: KDM4C inh, Pf Dd2 growth, T cruzi growth-1)
OC[C@H]1[C@H](c2ccc(-c3ccccc3F)cc2)[C@H]2CN(Cc3cccnc3)CCCCN21	none (no result: IDH1 mut inh)
COc1ccc(-c2ccc3c(c2)[C@@H]2[C@@H](CCN2C(=O)C2CCC2)[C@H](CO)N3C)cc1	none (no result: IDH1 mut inh, T cruzi growth-1)
O=C(COc1cccc(NC(=O)c2ccc([N+](=O)[O-])cc2)c1)c1ccc(Br)cc1	none (no result: KDM4C inh, Pf Dd2 growth, T cruzi growth-1)
CCc1csc(N2[C@H](C#N)[C@H](c3ccc(-c4cccc(F)c4)cc3)[C@H]2CO)n1	none (no result: IDH1 mut inh)
O=c1sc(N2CCN(C3CCCCC3)CC2)nc2ccsc12	none (no result: KDM4C inh, Pf Dd2 growth, T cruzi growth-1)
Cc1cccc(-c2ccc([C@@H]3[C@H](CO)N4CCCCN(C(=O)NC(C)C)C[C@@H]34)cc2)c1	T cruzi growth-1 104 (no result: IDH1 mut inh) | T cruzi growth-2 110 | T cruzi growth-3 inactive | NIH3T3 tox inactive | NIH3T3 tox 2 105
CO[C@H]1CN(C)C(=O)c2cc(NC(=O)c3nc4ccccc4s3)ccc2OC[C@H](C)NC[C@H]1C	none
N#C[C@H]1[C@@H](c2ccc(C#Cc3ccccc3F)cc2)[C@@H](CO)N1C(=O)C1CC1	T cruzi growth-1 103 | T cruzi growth-2 104 | T cruzi growth-3 104 | NIH3T3 tox inactive | NIH3T3 tox 2 30
COCC#Cc1cnc2c(c1)C(=O)N([C@@H](C)CO)C[C@@H](C)[C@H](CN(C)Cc1ccc(-c3ccccc3)cc1)O2	T cruzi growth-1 120 (no result: IDH1 mut inh) | T cruzi growth-2 109 | T cruzi growth-3 inactive | NIH3T3 tox 46 | NIH3T3 tox 2 106
C[C@H](O)C#Cc1ccc([C@H]2[C@@H](CO)N3CCCCN(C(=O)c4cccc(F)c4)C[C@@H]23)cc1	T cruzi growth-1 104 (no result: IDH1 mut inh) | T cruzi growth-2 inactive | T cruzi growth-3 inactive | NIH3T3 tox inactive | NIH3T3 tox 2 inactive
COc1ccccc1S(=O)(=O)N(C)C[C@H]1Oc2cc(C#CCC3CCCC3)ccc2S(=O)(=O)N([C@H](C)CO)C[C@H]1C	KDM4C inh 26.0, T cruzi growth-1 127.3 (no result: IDH1 mut inh) | T cruzi growth-2 inactive | T cruzi growth-3 110.3 | NIH3T3 tox inactive | NIH3T3 tox 2 inactive
CS(=O)(=O)N(CC(=O)Nc1ccc(I)cc1)c1ccc(Cl)cc1Cl	none (no result: KDM4C inh, Pf Dd2 growth, T cruzi growth-1)
N#C[C@H]1[C@@H](c2ccc(C3=CCCCC3)cc2)[C@@H](CO)N1C(=O)c1ccccn1	T cruzi growth-1 103 (no result: IDH1 mut inh) | T cruzi growth-2 104 | T cruzi growth-3 117 | NIH3T3 tox inactive | NIH3T3 tox 2 105
N#C[C@@H]1[C@H](c2ccc(C#CCC3CCCC3)cc2)[C@@H](CO)N1C(=O)c1ccccn1	T cruzi growth-1 100 (no result: IDH1 mut inh) | T cruzi growth-2 99 | T cruzi growth-3 109 | NIH3T3 tox inactive | NIH3T3 tox 2 107
COc1ccc(NC(=O)Nc2ccc3c(c2)C(=O)N([C@@H](C)CO)C[C@@H](C)[C@H](CN(C)CC2CCCCC2)OCCCC[C@@H](C)O3)cc1	T cruzi growth-1 inconclusive (no result: IDH1 mut inh) | T cruzi growth-2 98.5 | T cruzi growth-3 inactive | NIH3T3 tox inactive | NIH3T3 tox 2 103.8
COc1ccc(-c2cc(C(F)(F)F)nc(SCC(=O)N(C)c3ccccc3)n2)cc1OC	none (no result: KDM4C inh, Pf Dd2 growth, T cruzi growth-1)
